Laboratory results from ChEMBL document CHEMBL5154784, “Design, Synthesis, Biological Evaluation, and Computational Studies of Novel Ureidopropanamides as Formyl Peptide Receptor 2 (FPR2) Agonists to Target the Resolution of Inflammation in Central Nervous System Disorders” (J Med Chem, 2022).

Key:
[1] = Cytotoxicity against mouse N9 cells assessed as reduction in cell viability by measuring LDH release at 0.5 to 5 uM incubated for 24 hrs by LDH assay; assay type: toxicity, cell-based; conditions: n9, 24 h, dose 0.5-5 µM
Method in brief: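 N9 cells (2 × 10^4/well) given compound at 0.5 or 5 μM, alone or with LPS (E. coli O111:B4, 100 ng/mL) added 30 min later, for 24 h at 37 °C. Released LDH measured in supernatant (30 min, room temperature, 490/630 nm). Expressed as % of untreated cells, mean ± SEM, at least three experiments in triplicate.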

[2] = Neurotoxicity against Sprague-Dawley rat primary microglial cells assessed as reduction in cell viability by measuring LDH release at 0.1 uM incubated for 24 hrs by LDH assay; assay type: toxicity, cell-based; conditions: microglia
Method in brief: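 Sprague–Dawley rat neonatal cortical microglia (>95% Iba-1+), switched to 1% FBS medium 1 h before treatment. Compound 0.1 μM for 1 h, then LPS 100 ng/mL for 24 h; WRW4 10 μM given 30 min before in some sets, 0.1% vehicle. Supernatant LDH read at 540 nm, % of vehicle controls, mean ± SEM.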

[3] = Cmax in CD-1 mouse at 1 mg/kg, iv measured after 5 mins by UPLC analysis; assay type: ADME, organism-based; design: time 5 min, dose 1 mg/kg, route iv; conditions: in vivo
Method in brief: (§1)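 Male CD-1 mice (25–30 g) dosed i.v. 1 mg/kg or i.p. 10 mg/kg in 5% DMSO/10% solutol HS 15/85% sterile water, n = 3 per time point. Cardiac-puncture blood under isoflurane: i.v. 0.083–8 h, i.p. 0.25–24 h. K2EDTA plasma, protein precipitation with acetonitrile (rolipram internal standard), UPLC on C18 column.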

[4] = Clast in CD-1 mouse at 1 mg/kg, iv measured upto 4 hrs by UPLC analysis; assay type: ADME, organism-based; conditions: in vivo, read-out: Clast; method in brief: as §1
[5] = AUC (infinity) in CD-1 mouse at 1 mg/kg, iv measured upto 4 hrs by UPLC analysis; assay type: ADME, organism-based; design: time < 4 hrs, dose 1 mg/kg, route iv; conditions: in vivo; method in brief: as §1
[6] = Cmax in CD-1 mouse at 10 mg/kg, ip measured after 30 mins by UPLC analysis; assay type: ADME, organism-based; design: time 30 min, dose 10 mg/kg, route ip; conditions: in vivo, 0.5 h; method in brief: as §1
[7] = AUC (infinity) in CD-1 mouse at 10 mg/kg, ip measured after 30 mins by UPLC analysis; assay type: ADME, organism-based; design: time 30 min, dose 10 mg/kg, route ip; conditions: in vivo, 0.5 h; method in brief: as §1
[8] = Tlast in CD-1 mouse at 10 mg/kg, ip by UPLC analysis; assay type: ADME, organism-based; conditions: in vivo; method in brief: as §1
[9] = Drug concentration in CD-1 mouse brain at 10 mg/kg, ip measured after 2 hrs by UPLC analysis; assay type: ADME, organism-based; conditions: read-out: Ct
Method in brief: (§2)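 Male CD-1 mice (25–30 g) given 10 mg/kg i.p. in 5% DMSO/10% solutol HS 15/85% water, n = 3 per time point. Brains taken after decapitation under anesthesia, homogenized in four volumes 0.1 N HEPES. Plasma drawn by cardiac puncture. Acetonitrile precipitation with rolipram internal standard, UPLC quantification. Brain-to-plasma ratio taken from paired brain and plasma levels.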

[10] = Drug concentration in CD-1 mouse brain at 10 mg/kg, ip measured after 8 hrs by UPLC analysis; assay type: ADME, organism-based; conditions: read-out: Ct; method in brief: as §2

For `N#Cc1ccc(C[C@H](NC(=O)Nc2ccc(F)cc2)C(=O)N2CCc3ccc(F)cc32)cc1`, the Activity [1] was “Non-Toxic”, the Activity [2] was “Non-Toxic” and the Cmax [3] was 1380 ng/mL. For the same compound, the concentration at 4 h [4] was 14.1 ng/mL, the AUC [5] was 613 ng·h/mL and the Cmax [6] was 192 ng/mL. For the same compound, the AUC [7] was 731 ng·h/mL, the Tlast [8] was 8 h and the concentration at 2 h [9] was 37 ng/g. For the same compound, the concentration at 8 h [10] was 15.7 ng/g.
